Experimental data: ChEMBL document CHEMBL1136773, “Bridged bicyclic cores containing a 1,1-diarylethylene motif are high-affinity subtype-selective ligands for the estrogen receptor” (J Med Chem, 2003)

Tests used:
[1] = target: T1, Estrogen receptor (Homo sapiens) (UniProt P03372); assay: Binding affinity for purified human Estrogen receptor alpha was determined using a competitive radiometric binding assay with [3H]estradiol
T1 sequence (whole entry): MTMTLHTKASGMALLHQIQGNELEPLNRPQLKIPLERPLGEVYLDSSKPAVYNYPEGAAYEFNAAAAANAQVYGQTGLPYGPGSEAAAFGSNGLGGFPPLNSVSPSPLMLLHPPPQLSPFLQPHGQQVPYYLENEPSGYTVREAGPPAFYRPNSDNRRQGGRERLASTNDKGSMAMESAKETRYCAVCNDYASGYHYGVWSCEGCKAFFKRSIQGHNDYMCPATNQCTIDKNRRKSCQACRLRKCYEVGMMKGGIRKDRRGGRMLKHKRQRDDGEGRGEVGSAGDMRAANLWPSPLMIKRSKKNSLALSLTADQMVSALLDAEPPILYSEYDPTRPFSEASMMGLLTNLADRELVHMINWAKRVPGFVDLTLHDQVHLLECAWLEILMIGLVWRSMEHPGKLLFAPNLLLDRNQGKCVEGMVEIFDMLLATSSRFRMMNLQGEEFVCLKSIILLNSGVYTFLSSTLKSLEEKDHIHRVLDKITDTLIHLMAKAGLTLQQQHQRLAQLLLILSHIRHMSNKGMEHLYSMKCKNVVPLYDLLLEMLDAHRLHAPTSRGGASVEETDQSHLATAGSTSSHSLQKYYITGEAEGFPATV

[2] = target: Estrogen receptor beta (Homo sapiens) (UniProt Q92731); assay: Binding affinity for purified human Estrogen receptor beta was determined using a competitive radiometric binding assay with estradiol
[3] = target: T1, Estrogen receptor (Homo sapiens); assay: Transcriptional agonistic efficacy against ER alpha at 10e-6 M by cotransfection in HEC-1 cells; assay type: functional, cell-based
Procedure, shortened: (§1)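 HEC-1 cells were grown in charcoal dextran-treated calf serum medium without phenol red. They were lipofected for 5 h at 37 °C with ERα or ERβ expression vector, 2ERE-pS2-Luc reporter and pCMV β-galactosidase control. Agonist screen used 10^-8 and 10^-6 M ligand for 24 h. Read-out is luciferase corrected by β-galactosidase, expressed as % of the 10^-9 M estradiol response.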

[4] = target: Estrogen receptor beta (Homo sapiens) (UniProt Q92731); assay: Transcriptional agonistic efficacy against ER beta at 10e-6 M was determined by cotransfection in HEC-1 cells; assay type: functional, cell-based; procedure, shortened: as §1
[5] = target: T1, Estrogen receptor (Homo sapiens); assay: Transcriptional agonistic efficacy against ER alpha at 10e-8 M by cotransfection in HEC-1 cells; assay type: functional, cell-based; procedure, shortened: as §1
[6] = target: Estrogen receptor beta (Homo sapiens) (UniProt Q92731); assay: Transcriptional agonistic efficacy against ER beta at 10e-8 M by cotransfection in HEC-1 cells; assay type: functional, cell-based; procedure, shortened: as §1
[7] = target: T1, Estrogen receptor (Homo sapiens); assay: Transcriptional antagonistic efficacy agains ER alpha at 10e-6 M by cotransfection in HEC-1 cells; assay type: functional, cell-based
Procedure, shortened: (§2)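 Cotransfection in HEC-1 cells as for agonism: ERα or ERβ vector, 2ERE-pS2-Luc reporter, β-galactosidase control, lipofectin for 5 h. Ligand at 10^-6 M was given together with 10^-9 M estradiol for 24 h. Luciferase activity was normalized to β-galactosidase and expressed relative to 10^-9 M estradiol alone, set at 100%.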

[8] = target: Estrogen receptor beta (Homo sapiens) (UniProt Q92731); assay: Transcriptional antagonistic efficacy against ERbeta at 10e-6 M by cotransfectio in HEC-1 cells; assay type: functional, cell-based; procedure, shortened: as §2
[9] = target: Estrogen receptor (Homo sapiens) (UniProt Q92731+P03372); assay: Ratio of binding affinity for purified human estrogen beta receptors to that of binding affinity for purified human estrogen alpha receptors.
[10] = target: Estrogen receptor beta (Homo sapiens) (UniProt Q92731); assay: Binding affinity for purified human Estrogen receptor beta by displacement of [3H]estradiol

Chain of Estrogen receptor beta (Homo sapiens) (Q92731 whole entry): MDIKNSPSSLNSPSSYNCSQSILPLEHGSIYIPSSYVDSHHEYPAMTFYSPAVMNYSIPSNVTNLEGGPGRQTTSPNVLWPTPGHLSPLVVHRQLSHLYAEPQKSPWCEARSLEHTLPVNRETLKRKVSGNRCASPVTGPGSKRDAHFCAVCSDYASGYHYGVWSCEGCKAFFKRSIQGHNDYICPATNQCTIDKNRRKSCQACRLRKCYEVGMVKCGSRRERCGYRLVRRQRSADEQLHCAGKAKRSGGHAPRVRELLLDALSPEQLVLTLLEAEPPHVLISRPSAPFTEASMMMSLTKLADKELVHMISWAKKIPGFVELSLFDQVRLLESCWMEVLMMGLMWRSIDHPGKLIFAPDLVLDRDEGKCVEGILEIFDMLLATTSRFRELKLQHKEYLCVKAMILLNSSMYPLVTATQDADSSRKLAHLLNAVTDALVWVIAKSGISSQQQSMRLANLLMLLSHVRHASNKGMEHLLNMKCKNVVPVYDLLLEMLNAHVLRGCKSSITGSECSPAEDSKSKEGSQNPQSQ

Row | Compound | RBA [1] [%] | RBA [2] [%] | Efficacy [3] [%] | Efficacy [4] [%] | Efficacy [5] [%] | Efficacy [6] [%] | Efficacy [7] [%] | Efficacy [8] [%] | Ratio [9] | RBA [10] [%]
1 | Oc1ccc(C(=C2C3CC4CC(C3)CC2C4)c2ccc(O)cc2)cc1 | 243 | 317 | 20 | 2 | 20 | 2 | 19 | 2 | 1.3 | –
2 | CC1(C)CC(=C(c2ccc(O)cc2)c2ccc(O)cc2)C[C@]2(C)C(C)(C)[C@H]3CC[C@@]12C3 | 9 | 13 | 4 | 1 | 1 | 1 | 30 | 15 | 1.4 | –
3 | Oc1ccc(C(=C2C3CCCC2CCC3)c2ccccc2)cc1 | 31 | 35 | 80 | 17 | 71 | 8 | 83 | 22 | 1.1 | –
4 | Oc1ccc(C(=C2CCCCC2)c2ccc(O)cc2)cc1 | 68 | 334 | 12 | 3 | 9 | 2 | 22 | 4 | 4.9 | –
5 | Oc1ccc(C(c2ccc(O)cc2)C2CCCCC2)cc1 | 3.2 | 9 | – | – | – | – | – | – | 2.8 | –
6 | Oc1ccc(C(=C2C3CCCC2CCC3)c2ccc(O)cc2)cc1 | 513 | – | 22 | 2 | 25 | 2 | 23 | 2 | 0.59 | 301
7 | Oc1ccc(C(=C2CC3CCC2C3)c2ccc(O)cc2)cc1 (stereo not drawn) | 47 | 211 | 22 | 3 | 25 | 3 | 32 | 3 | 4.5 | –
8 | Oc1ccc(C2(c3ccc(O)cc3)C3CCCC2CCC3)cc1 | 0.31 | 0.25 | 6 | 4 | 1 | 2 | 43 | 78 | 0.81 | –
9 | Oc1ccc(C(=C2C3CCCC2CCC3)c2ccc(F)cc2)cc1 | 40 | – | 63 | 10 | 58 | 7 | 65 | 16 | 1.3 | 52
10 | CC12CCC(C1)C(C)(C)C2=C(c1ccc(O)cc1)c1ccc(O)cc1 (stereo not drawn) | 10 | 8 | 11 | 3 | 5 | 2 | 18 | 13 | 0.8 | –
11 | CC12CCC(CC1=C(c1ccc(O)cc1)c1ccc(O)cc1)C2(C)C (stereo not drawn) | 57 | 189 | 28 | 4 | 24 | 3 | 21 | 4 | 3.3 | –
12 | Oc1ccc(C(=C2CC3CC2C2CCCC32)c2ccc(O)cc2)cc1 (stereo not drawn) | 97 | 125 | 26 | 2 | 27 | 2 | 35 | 2 | 1.3 | –
13 | Oc1ccc(C(c2ccc(O)cc2)C2C3CCCC2CCC3)cc1 (stereo not drawn) | 15 | 13 | 41 | 50 | 16 | 21 | 40 | 55 | 0.87 | –
14 | Oc1ccc(C(=C2C3CCCC2CCC3)c2cccc(O)c2)cc1 | 46 | 89 | – | – | – | – | – | – | 1.9 | –
15 | Oc1ccc(C(=C2C3CCCC2CCC3)c2ccc(O)c(O)c2)cc1 | 108 | 187 | 20 | 2 | 15 | 2 | 38 | 2 | 1.7 | –
